ERAP1 HTS inh = ERAP1 (human) enzyme inhibition; Q9NZ08; recombinant ERAP1, Leu-AMC fluorescence, 60 min; inhibition, % at 10.7 µM; hit rate 0.15% among 340,000; AID 652197;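 active = mean replicate inhibition of at least 30%, or all replicates individually reaching that 30% level; inactive = mean below 30% and not every replicate reaching it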
SIRT5 inh = sirtuin-5 (human) deacylase inhibition | Purified SirT5, succinyl-peptide AMC, trypsin-coupled fluorescence | AID 652115 | inhibition, % at 15 µM | hit rate 1.1% among 330,000 | Q9NXA8; in the data active = inhibition above about 15%
Target sequence (Q9NXA8 whole entry, looked up): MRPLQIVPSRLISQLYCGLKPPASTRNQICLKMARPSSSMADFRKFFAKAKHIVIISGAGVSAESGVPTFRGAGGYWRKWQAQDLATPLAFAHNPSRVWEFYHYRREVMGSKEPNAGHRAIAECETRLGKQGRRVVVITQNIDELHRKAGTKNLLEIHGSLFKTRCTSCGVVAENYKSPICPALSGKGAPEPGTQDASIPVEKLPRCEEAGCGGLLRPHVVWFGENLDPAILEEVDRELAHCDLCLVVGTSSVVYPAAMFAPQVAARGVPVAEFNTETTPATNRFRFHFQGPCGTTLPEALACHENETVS
F508del corr = CFTR F508del correction in bronchial cells; hit rate 0.36% among 350,000; CFBE cells, YFP halide quenching; stimulated with forskolin plus potentiator P3; % fluorescence drop versus neutral controls; activity (quench increase), % at 7.58 µM;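 active = mean added fluorescence quench of at least 8% versus neutral control, with both replicates also reaching 8%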;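 also: cells transiently co-express mutant CFTR-F508del with the halide-sensitive YFP; corrector assay measuring rescue of mutant channel to the surface after 24 h compound exposure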
S100A4 MyoIIA = blocks human S100A4 binding to myosin IIA peptide; hit rate 0.14% among 360,000; S100A4/TAMRA-MyoIIA peptide fluorescence polarization; AID 652163; P26447; inhibition, % at 10.7 µM;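 active = mean inhibition of at least 70% across replicates, with every replicate also reaching that level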
Target sequence (P26447 whole entry, looked up): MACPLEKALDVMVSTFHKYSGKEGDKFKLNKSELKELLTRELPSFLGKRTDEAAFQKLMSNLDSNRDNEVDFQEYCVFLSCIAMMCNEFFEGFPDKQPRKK
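incubation = readout 5 min after mixing, signal stable up to 60 min | system = S100A4 monomer protein | buffer or medium = HEPES pH 7.2 with CaCl2, KCl, NaCl, DTT, Triton | benchmarks = neutral control DMSO, positive control TFP | also added = fluorescent myosin IIA peptide, 5 nM | compound dosing = one concentration per compound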
rRNA inh HTS = inhibits bacterial ribosomal RNA function over humanized ribosomes; E. coli WT GFP vs humanized-ribosome RFP mutants, fluorescence, 24 h; hits give low values; DMSO median 0, no signal -100; GFP signal change (wild-type ribosome), % (test concentration not listed); hit rate 1.6% among 350,000; AID 720706;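 active = significant combined selectivity score with lowered wild-type GFP, culture density cut under 30%, mutant RFP and density less affected; inactive = any of these conditions unmet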
Large screens that a line does not name were inactive. Compounds with a hit are over-represented: about 3.1% of the library has one in this group of screens.

O=C1Nc2ccccc2/C1=C/c1ccccc1Cl	none
C[C@@H]1CN([C@H](C)CO)C(=O)Cc2cc(NS(=O)(=O)c3ccc(Cl)cc3)ccc2O[C@@H]1CN(C)Cc1ccc(Cl)c(Cl)c1	SIRT5 inh 16.0
C[C@@H]1CN([C@H](C)CO)S(=O)(=O)c2ccc(C3=CCCCC3)cc2O[C@H]1CN(C)C(=O)Cc1ccncc1	SIRT5 inh 17
O=C(CC(F)(F)F)N1C[C@H]2[C@@H](c3ccccc31)[C@@H](CO)N2CC1CCOCC1	none
Cc1ccc(S(=O)(=O)N(C)C[C@@H]2OCCCC[C@@H](C)Oc3ccc(NS(=O)(=O)c4c(C)noc4C)cc3C(=O)N([C@@H](C)CO)C[C@@H]2C)cc1	none
COc1ccc(S(=O)(=O)Nc2ccc3c(c2)C(=O)N([C@@H](C)CO)C[C@@H](C)[C@@H](CN(C)S(C)(=O)=O)OCCCC[C@@H](C)O3)cc1	none
c1coc(-c2nc3ccccc3s2)c1	F508del corr 11
C[C@H]1CCCCO[C@H](CN(C)C(=O)c2ccccc2)[C@@H](C)CN([C@@H](C)CO)C(=O)c2cc(NS(=O)(=O)c3cccs3)ccc2O1	none
Nc1[nH]c(C(=O)c2ccccc2)c(-c2ccc(Cl)c(F)c2)c1C(=O)NCCc1c[nH]c2ccccc12	SIRT5 inh 39
O=C(CN1CCOCC1)NCC[C@H]1CC[C@@H](NC(=O)c2ccc3c(c2)OCO3)[C@@H](CO)O1	none
C[C@H]1CN([C@@H](C)CO)C(=O)c2cccc(NC(=O)c3ccncc3)c2O[C@@H]1CN(C)S(=O)(=O)c1ccc(Cl)cc1	none
CCn1cc(Br)c(C(=O)Nc2ccc(OC)cc2)n1	none (no result: SIRT5 inh, F508del corr)
COc1ccc(CC(=O)NCc2ccc(-n3cccc3)cc2)cc1OC	F508del corr 11
CCCNC(=O)C(NS(=O)(=O)c1ccc2c(c1)c(=O)n(C)c(=O)n2C)c1ccccc1 (stereo not given)	none (no result: ERAP1 HTS inh, SIRT5 inh)
O=C(C[C@H]1C=C[C@H](NC(=O)c2cccc(F)c2)[C@H](CO)O1)NCc1ccc(Oc2ccccc2)cc1	none
O=C(CCN1C(=O)/C(=C/c2ccccc2Cl)SC1=S)N1CCCC1	none
CC(=O)Nc1ccc(NC(=O)COc2ccc(Br)cc2C)cc1	SIRT5 inh 15
CCOc1ccc(Cl)cc1CNCCCSc1nc(C)cc(C)n1	SIRT5 inh 20
COc1cccc(C2=CC(c3ccccc3)n3nnnc3N2)c1 (stereo not given)	F508del corr 15
C[C@@H]1CCCCO[C@@H](CN(C)C(=O)CCC(F)(F)F)[C@H](C)CN([C@@H](C)CO)C(=O)c2cc(NC(=O)CCC(F)(F)F)ccc2O1	none
CC(=O)Oc1ccccc1C(=O)C=Cc1cccc([N+](=O)[O-])c1	rRNA inh HTS -45 (no result: SIRT5 inh)
CC(=O)c1ccc(OCc2cn(CC(=O)c3ccc(O)cc3)nn2)c(C)c1	rRNA inh HTS -31 (no result: ERAP1 HTS inh)
O=C(CC(F)(F)F)N1C[C@@H]2[C@H](c3ccccc31)[C@@H](CO)N2CC1CCOCC1	S100A4 MyoIIA 90
COc1ccc(Cc2c(-c3ccc(OC)c(OC)c3)nc3ccc(C)cn23)c(C)c1	rRNA inh HTS -32 (no result: ERAP1 HTS inh)

Source: PubChem
